Active and inactive are the calls of the source. No cut-off for these calls is given here.
What was measured:
Homo sapiens [1] = species on record: Homo sapiens; conditions: 1 mM
5'-nucleotidase [2] = biological target: T1, 5'-nucleotidase (Rattus norvegicus, UniProt P21588); assay: Inhibition of recombinant rat C-terminal His-tagged soluble form of CD73 expressed in baculovirus infected Sf9 insect cells using [2,8-3H]AMP as substrate measured after 25 mins by scintillation counting method
T1 sequence (P21588 whole entry): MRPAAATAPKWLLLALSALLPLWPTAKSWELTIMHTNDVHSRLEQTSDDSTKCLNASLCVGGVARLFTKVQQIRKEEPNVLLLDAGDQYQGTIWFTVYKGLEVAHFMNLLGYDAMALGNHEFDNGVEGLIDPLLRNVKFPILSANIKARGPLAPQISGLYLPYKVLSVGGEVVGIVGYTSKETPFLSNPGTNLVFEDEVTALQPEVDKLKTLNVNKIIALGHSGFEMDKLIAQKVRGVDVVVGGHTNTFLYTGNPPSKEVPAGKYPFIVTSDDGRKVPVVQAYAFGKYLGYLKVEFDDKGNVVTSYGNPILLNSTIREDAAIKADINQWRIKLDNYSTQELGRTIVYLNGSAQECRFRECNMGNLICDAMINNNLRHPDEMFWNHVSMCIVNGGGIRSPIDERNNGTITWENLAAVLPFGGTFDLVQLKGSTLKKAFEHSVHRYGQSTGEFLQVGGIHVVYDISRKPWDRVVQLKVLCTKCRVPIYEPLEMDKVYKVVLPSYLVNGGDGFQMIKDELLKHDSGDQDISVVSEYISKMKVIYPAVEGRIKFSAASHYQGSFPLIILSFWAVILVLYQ
Procedure, shortened: (§1)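 Enzyme is soluble rat CD73 from Sf9 cells, 1.63 ng per vial, in 25 mM Tris, 140 mM NaCl, 25 mM NaH2PO4, pH 7.4. […] Stopped by LaCl3 precipitation and GF/B filtration, then counted. Each compound first screened at 1 µM.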

[3] = biological target: T2, 5'-nucleotidase (Rattus norvegicus) (UniProt P21588); assay: Inhibition of recombinant rat C-terminal His-tagged soluble form of CD73 expressed in baculovirus infected Sf9 insect cells at 1 uM using [2,8-3H]AMP as substrate measured after 25 mins by scintillation counting method relative to control
T2 sequence (whole entry): T1 sequence (P21588 whole entry)
Procedure, shortened: as §1

5'-nucleotidase [4] = biological target: T3, 5'-nucleotidase (Homo sapiens, UniProt P21589); assay: Inhibition of CD73 in human tonsils at 100 nM using AMP as substrate preincubated for 30 mins followed by substrate addition and measured after 45 mins by lead nitrate-based histochemical analysis
T3 sequence (P21589 whole entry): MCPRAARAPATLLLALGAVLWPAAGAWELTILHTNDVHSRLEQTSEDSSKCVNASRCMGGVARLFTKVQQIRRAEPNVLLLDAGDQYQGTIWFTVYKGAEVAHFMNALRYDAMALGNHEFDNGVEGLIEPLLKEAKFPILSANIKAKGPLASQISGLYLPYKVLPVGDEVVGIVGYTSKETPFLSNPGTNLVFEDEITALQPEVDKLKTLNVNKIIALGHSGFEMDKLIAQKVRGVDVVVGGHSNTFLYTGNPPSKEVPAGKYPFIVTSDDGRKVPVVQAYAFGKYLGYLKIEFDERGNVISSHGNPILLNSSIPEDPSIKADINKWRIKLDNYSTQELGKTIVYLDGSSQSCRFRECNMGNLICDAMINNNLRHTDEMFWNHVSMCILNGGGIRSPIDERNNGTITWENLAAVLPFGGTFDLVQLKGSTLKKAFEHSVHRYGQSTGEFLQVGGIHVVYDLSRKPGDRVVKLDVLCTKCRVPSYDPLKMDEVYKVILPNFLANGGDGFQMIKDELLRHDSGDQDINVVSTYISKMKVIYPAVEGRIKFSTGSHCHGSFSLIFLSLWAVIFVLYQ
Procedure, shortened: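 Tonsil cryosections pre-incubated 30 min in Trizma-maleate sucrose buffer (pH 7.4) with 2 mM levamisole and inhibitor. […] Deposit developed with 0.5% (NH4)2S and quantified as grayscale mean pixel intensity of five germinal centers versus control (ANOVA, Dunnett).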

5'-nucleotidase [5] = biological target: T3, 5'-nucleotidase; assay: Inhibition of CD73 in human MDA-MB-231 cell membranes using [2,8-3H]AMP as substrate measured after 25 mins by scintillation counting method
Procedure, shortened: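 MDA-MB-231 membranes (7.4 ng protein per vial) in 25 mM Tris, 140 mM NaCl, 25 mM NaH2PO4, pH 7.4. […] Stopped with cold LaCl3/acetate buffer pH 4.0 and filtered on GF/B. Background-subtracted and normalized to the uninhibited control.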

[6] = biological target: T4, P2Y purinoceptor 14 (Homo sapiens) (UniProt Q15391); assay: (§2) Displacement of 6-Amino-9-(2-carboxy-4-((6-(4-(4-(4-(4-(3-carboxy-6-(4-(trifluoromethyl)phenyl)-naphthalen-1-yl)phenyl)piperidin-1-yl)butyl)-1H-1,2,3-triazol-1-yl)hexyl)carbamoyl)-phenyl)-3-iminio-5-sulfo-3H-xanthene-4-sulfonate from recombinant human P2Y14 receptor expressed in CHO cells at 3 uM preincubated for 30 mins followed by tracer addition and measured after 30 mins by flow cytometry; type: cell-based
T4 sequence (whole entry): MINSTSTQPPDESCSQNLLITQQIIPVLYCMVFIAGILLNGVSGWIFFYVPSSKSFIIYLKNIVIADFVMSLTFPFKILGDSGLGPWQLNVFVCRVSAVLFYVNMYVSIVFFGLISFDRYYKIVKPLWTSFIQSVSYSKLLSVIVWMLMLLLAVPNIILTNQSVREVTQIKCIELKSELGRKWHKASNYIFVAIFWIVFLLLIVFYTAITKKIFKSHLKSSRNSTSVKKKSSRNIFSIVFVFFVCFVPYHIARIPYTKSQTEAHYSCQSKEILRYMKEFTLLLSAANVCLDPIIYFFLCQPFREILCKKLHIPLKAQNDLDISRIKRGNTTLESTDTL

P2Y purinoceptor 6 [7] = biological target: T5, P2Y purinoceptor 6 (Homo sapiens, UniProt Q15077); assay: Agonist activity at human P2Y6 receptor expressed in human 1321N1 cells assessed as induction of calcium mobilization at 3 uM by calcium-4 dye based FLIPR assay relative to control; type: functional, cell-based
T5 sequence (Q15077 whole entry): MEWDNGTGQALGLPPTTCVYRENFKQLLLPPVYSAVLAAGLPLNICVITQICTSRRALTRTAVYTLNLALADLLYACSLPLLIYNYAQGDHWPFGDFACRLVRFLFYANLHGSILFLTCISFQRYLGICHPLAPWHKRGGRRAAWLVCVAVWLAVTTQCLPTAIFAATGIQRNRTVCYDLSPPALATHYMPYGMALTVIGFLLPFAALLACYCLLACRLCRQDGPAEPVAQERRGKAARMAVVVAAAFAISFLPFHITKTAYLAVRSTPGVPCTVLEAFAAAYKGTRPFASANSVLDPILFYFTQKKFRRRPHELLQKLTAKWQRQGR

P2Y purinoceptor 14 = biological target: T6, P2Y purinoceptor 14 (Homo sapiens, UniProt Q15391); assay: as §2, with “cells” for “cells at 3 uM”; type: cell-based
T6 sequence (Q15391 whole entry): T4 sequence (whole entry)

P2Y purinoceptor 6 [8] = biological target: T5, P2Y purinoceptor 6; assay: Agonist activity at human P2Y6 receptor expressed in human 1321N1 cells assessed as induction of calcium mobilization by calcium-4 dye based FLIPR assay; type: functional, cell-based
Homo sapiens [9] = species on record: Homo sapiens; assay: (§3) Inhibition of cytosolic nucleotidase in MaMel.65-CD73 cell cytosolic extract (unknown origin) at 100 uM using AMP as substrate preincubated for 5 mins followed by substrate addition and measured after 60 mins by malachite green oxalate dye based colorimetric method relative to control
Procedure, shortened: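 Cytosolic extract of CRISPR CD73-knockout MaMel.65 melanoma cells, 15.25 µg, in 50 mM Tris pH 7.0 with 100 mM KCl and 5 mM MgCl2. […] After 60 min, heat-stopped at 95°C. Released phosphate read with malachite green/molybdate at 600 nm. Levamisole 1 mM plus NaF 5 mM served as positive control. Three experiments in duplicate.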

5'-nucleotidase [10] = biological target: T3, 5'-nucleotidase; assay: Inhibition of CD73 in human tonsils using AMP as substrate preincubated for 30 mins followed by substrate addition and measured after 45 mins by lead nitrate-based histochemical analysis
Procedure, shortened: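 Human tonsil cryosections pre-incubated 30 min in Trizma-maleate sucrose buffer (40 mM Trizma maleate, 0.25 M sucrose, pH 7.4) with 2 mM levamisole plus inhibitor at 1, 10 or 100 nM. […] Pi deposit developed with 0.5% (NH4)2S. Read-out is mean grayscale pixel intensity of five matched germinal centers versus untreated control. One-way ANOVA with Dunnett's test.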

5'-nucleotidase [11] = biological target: T3, 5'-nucleotidase; assay: Inhibition of recombinant human C-terminal His-tagged soluble form of CD73 expressed in baculovirus infected Sf9 insect cells using [2,8-3H]AMP as substrate measured after 25 mins by scintillation counting method
Procedure, shortened: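 Soluble human CD73 lacking the GPI signal, with a C-terminal 6xHis tag, secreted from baculovirus-infected Sf9 cells and purified on Ni-NTA; 0.365 ng per vial. […] Product separated by lanthanum chloride precipitation and filtration, then scintillation counted.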

Homo sapiens [12] = species on record: Homo sapiens; assay: as §3, with “origin) at 5 mM using AMP” for “origin) at 100 uM using AMP”, “60 mins in presence of levamisole by malachite” for “60 mins by malachite”
Procedure, shortened: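 Cytosolic extract (15.25 µg) from CRISPR CD73-knockout melanoma cells in 50 mM Tris pH 7.0, 100 mM KCl, 5 mM MgCl2. […] Released phosphate read by malachite green/molybdate absorbance at 600 nm. Levamisole 1 mM plus NaF 5 mM as positive control; three independent experiments in duplicate.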

inhibition (Homo sapiens [1]) | Ki (5'-nucleotidase [5]) | IC50 (P2Y purinoceptor 14) | EC50 (P2Y purinoceptor 6 [8]) | inhibition (Homo sapiens [9]) | Ki (5'-nucleotidase [11]) | SMILES | Ki (5'-nucleotidase [2]) | inhibition [3] | inhibition (5'-nucleotidase [4]) | inhibition [6] | Activity (P2Y purinoceptor 6 [7]) | inhibition (5'-nucleotidase [10]) | inhibition (Homo sapiens [12])
70% | – | – | – | – | – | c1ccc([C@H]2CN3CCSC3=N2)cc1 | – | – | – | – | – | – | –
– | – | – | – | – | – | Nc1ncnc2c1ncn2[C@@H]1O[C@H](COP(=O)(O)CP(=O)(O)O)[C@@H](O)[C@H]1O [PHOSPHOMETHYLPHOSPHONIC ACID ADENOSYL ESTER] | 167 nM | > 50% | Active | – | – | – | –
– | 5.68 nM | 6.66 µM | 1390 nM | -3% | 4.58 nM | O=C(Nc1ccn([C@@H]2O[C@H](COP(=O)(O)CP(=O)(O)O)[C@@H](O)[C@H]2O)c(=O)n1)c1ccccc1 | 13.9 nM | > 50% | – | – | – | – | –
– | – | – | – | – | – | [F-].[Na+] | – | – | – | – | – | – | 70%
– | 4.51 nM | 0.362 µM | 203 nM | 4% | 5.33 nM | O=c1[nH]c(=O)n([C@@H]2O[C@H](COP(=O)(O)CP(=O)(O)O)[C@@H](O)[C@H]2O)cc1F | 14.8 nM | > 50% | – | – | – | – | –

SMILES | inhibition (Homo sapiens [1]) | Ki (5'-nucleotidase [5]) | IC50 (P2Y purinoceptor 14) | EC50 (P2Y purinoceptor 6 [8]) | inhibition (Homo sapiens [9]) | Ki (5'-nucleotidase [11]) | Ki (5'-nucleotidase [2]) | inhibition [3] | inhibition (5'-nucleotidase [4]) | inhibition [6] | Activity (P2Y purinoceptor 6 [7]) | inhibition (5'-nucleotidase [10]) | inhibition (Homo sapiens [12])
Cn1c(=NOCc2ccccc2)ccn([C@@H]2O[C@H](COP(=O)(O)CP(=O)(O)O)[C@@H](O)[C@H]2O)c1=O | – | 7.96 nM | > 3 µM | > 3000 nM | -2% | – | 3.67 nM | > 50% | – | inactive | 3.6% | Dose-dependent effect | –
